ChEMBL document CHEMBL1129609, “Synthesis and antiviral activity evaluation of some new aminoadamantane derivatives. 2” (1996)
Converted amounts (≈) assume the structure as drawn.

Experiments:
[1] = system: Human immunodeficiency virus 2; experiment: Antiviral activity against HIV-2 virus infected CEM cell lines.; format: functional, CCRF-CEM
MDCK [2] = experiment: Antiviral activity of compound was tested against influenza […] virus infected MDCK cell lines; format: functional; settings: Canis lupus familiaris
HEL [3] = experiment: Antiviral activity of compound was tested against proliferation virus infected HEL cell lines.; format: functional; settings: Homo sapiens
Human alphaherpesvirus 1 [4] = experiment: Antiviral activity against HSV-1 virus infected HEF cell lines.; format: functional
How it was run: (§1)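 Human embryonic fibroblasts, from embryonic lung or embryonic skin-muscle, infected with the virus. Endpoint is the minimum inhibitory concentration that reduces virus-induced cytopathicity by 50%. Values are averages of at least two separate experiments.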

HEL [5] = experiment: Antiviral activity of compound was tested against HCMV virus infected HEL cell lines.; format: functional; settings: Homo sapiens
How it was run: (§2)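 Vero (African green monkey kidney), HeLa (human epithelial) or HEL (human embryonic lung) cell monolayers infected with the virus. Readout is the minimum inhibitory concentration that reduces virus-induced cytopathicity by 50%. Values are averages of at least two separate experiments.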

MDCK [6] = experiment: Antiviral activity tested against influenza A,H1N1 virus infected MDCK cell lines.; format: functional; settings: Canis lupus familiaris
HeLa [7] = experiment: Antiviral activity of compound was tested against polio-1 virus infected HeLa cell lines.; format: functional; settings: Homo sapiens; how it was run: as §2
HEL [8] = experiment: Antiviral activity of compound was tested against TK+VZV virus infected HEL cell lines.; format: functional; settings: Homo sapiens; how it was run: as §2
CCRF-CEM [9] = experiment: Antiviral activity of compound was tested against HIV-1 virus infected CEM cell lines.; format: functional; settings: Homo sapiens
Human alphaherpesvirus 1 [10] = experiment: Antiviral activity against TK-HSV-1 virus infected HEF cell lines.; format: functional; how it was run: as §1
HeLa [11] = experiment: Antiviral activity of compound was tested against stomatitis virus infected HeLa cell lines.; format: functional; settings: Homo sapiens; how it was run: as §2
Vero [12] = experiment: Antiviral activity of compound was tested against reo1 virus infected vero cell lines.; format: functional; settings: Chlorocebus sabaeus; how it was run: as §2
HeLa [13] = experiment: Antiviral activity of compound was tested against Coxsackie B4 virus infected HeLa cell lines.; format: functional; settings: Homo sapiens; how it was run: as §2
HEL [14] = experiment: Antiviral activity of compound was tested against TK-VZV virus infected HEL cell lines.; format: functional; settings: Homo sapiens; how it was run: as §2
Vero [15] = experiment: Antiviral activity of compound were tested against semliki forest virus infected vero cell lines.; format: functional; settings: Chlorocebus sabaeus; how it was run: as §2
HeLa [16] = experiment: Antiviral activity of compound was tested against morphology virus infected HeLa cell lines.; format: functional; settings: Homo sapiens
[17] = Antiviral activity against influenza A,H2N2 virus infected MDCK cell lines.; format: functional
Vero [18] = experiment: Antiviral activity of compound was tested against Coxsackie B4 virus infected vero cell lines.; format: functional; settings: Chlorocebus sabaeus; how it was run: as §2
HEF [19] = experiment: Antiviral activity of compound was tested against vaccinia virus infected HEF cell lines.; format: functional; settings: Homo sapiens; how it was run: as §1
CCRF-CEM [20] = experiment: Antiviral activity of compound was tested against viability virus infected CEM cell lines.; format: functional; settings: Homo sapiens
Human alphaherpesvirus 2 = experiment: Antiviral activity against HSV-2 virus infected HEF cell lines.; format: functional; how it was run: as §1
MDCK [21] = experiment: Antiviral activity of compound was tested against influenza A,H3N2 virus infected MDCK cell lines.; format: functional; settings: Canis lupus familiaris
Vero [22] = experiment: Antiviral activity of compound was tested against sindbis virus infected vero cell lines.; format: functional; settings: Chlorocebus sabaeus; how it was run: as §2
HEF [23] = experiment: Antiviral activity of compound was tested against vesicular virus infected HEF cell lines.; format: functional; settings: Homo sapiens; how it was run: as §1
Vero [24] = experiment: Antiviral activity of compound was tested against morphology virus infected Vero cell lines.; format: functional; settings: Chlorocebus sabaeus
Human respirovirus 3 = experiment: Antiviral activity against parainfluenza 3 virus infected Vero cell lines.; format: functional; how it was run: as §2
MDCK [25] = experiment: Antiviral activity of compound was tested against morphology virus infected MDCK cell lines.; format: functional; settings: Canis lupus familiaris
HEF [26] = experiment: Antiviral activity of compound was tested against morphology virus infected HEF cell lines.; format: functional; settings: Homo sapiens
[27] = system: Vesicular stomatitis virus; experiment: Antiviral activity against vesicular stomatitis virus infected HEF cell lines.; format: functional; how it was run: as §1
Vero [28] = experiment: Antiviral activity of compound was tested against parainfluenza 3,[…] virus infected Vero cell lines.; format: functional; settings: Chlorocebus sabaeus; how it was run: as §2
CCRF-CEM [29] = experiment: Antiviral activity of compound were tested against HIV-2 virus infected CEM cell lines.; format: functional; settings: Homo sapiens
Vaccinia virus = experiment: Antiviral activity against vaccinia virus infected HEF cell lines.; format: functional; settings: Orthopoxvirus vaccinia; how it was run: as §1
HEF [30] = experiment: Antiviral activity of compound was tested against TK-HSV-1 virus infected HEF cell lines.; format: functional; settings: Homo sapiens; how it was run: as §1
HEF [31] = experiment: Antiviral activity of compound was tested against HSV-2 virus infected HEF cell lines.; format: functional; settings: Homo sapiens; how it was run: as §1

In the case of `CN(C)CC1CCCN1C12CC3CC(CC(C3)C1)C2` (stereo not drawn), the MIC50 [1] is reported as > 200 µg/mL, the MIC50 (MDCK [2]) is reported as 60 µg/mL (≈ 229 µM) and the MIC50 (HEL [3]) is reported as > 50 µg/mL. For the same molecule, the MIC50 (Human alphaherpesvirus 1 [4]) was > 200 µg/mL, the MIC50 (HEL [5]) was > 50 µg/mL and the MIC50 (MDCK [6]) was > 70 µg/mL. For the same molecule, the MIC50 (HeLa [7]) was > 400 µg/mL, the MIC50 (HEL [8]) was > 50 µg/mL and the MIC50 (CCRF-CEM [9]) was 115 µg/mL (≈ 438 µM). The MIC50 (Human alphaherpesvirus 1 [10]) was > 200 µg/mL, the MIC50 (HeLa [11]) was > 400 µg/mL and the MIC50 (Vero [12]) was > 400 µg/mL. The MIC50 (HeLa [13]) was > 400 µg/mL, the MIC50 (HEL [14]) was > 50 µg/mL and the MIC50 (Vero [15]) was > 400 µg/mL. The MIC50 (HeLa [16]) was > 400 µg/mL, the MIC50 [17] was 32.5 µg/mL (≈ 124 µM) and the MIC50 (Vero [18]) was > 400 µg/mL. The MIC50 (HEF [19]) was > 200 µg/mL, the MIC50 (CCRF-CEM [20]) was > 200 µg/mL and the MIC50 (Human alphaherpesvirus 2) was > 200 µg/mL. For the same molecule, the MIC50 (MDCK [21]) was 73 µg/mL (≈ 278 µM), the MIC50 (Vero [22]) was > 400 µg/mL and the MIC50 (HEF [23]) was > 200 µg/mL. For the same molecule, the MIC50 (Vero [24]) was > 400 µg/mL, the MIC50 (Human respirovirus 3) was > 400 µg/mL and the MIC50 (MDCK [25]) was > 250 µg/mL. For the same molecule, the MIC50 (HEF [26]) was > 400 µg/mL.

For `CN1CCOCC12C1CC3CC(C1)CC2C3` (stereo not drawn), the MIC50 (MDCK [2]) was 60 µg/mL (≈ 271 µM), the MIC50 (HEL [3]) was > 50 µg/mL and the MIC50 (Human alphaherpesvirus 1 [4]) was > 400 µg/mL. For the same molecule, the MIC50 (HEL [5]) was > 50 µg/mL, the MIC50 (MDCK [6]) was 22 µg/mL (≈ 99.4 µM) and the MIC50 (HeLa [7]) was > 400 µg/mL. The MIC50 (HEL [8]) was > 50 µg/mL, the MIC50 (CCRF-CEM [9]) was 158 µg/mL (≈ 714 µM) and the MIC50 (Human alphaherpesvirus 1 [10]) was > 400 µg/mL. The MIC50 (HeLa [11]) was > 400 µg/mL, the MIC50 (Vero [12]) was > 400 µg/mL and the MIC50 (HeLa [13]) was > 400 µg/mL. The MIC50 (HEL [14]) was > 50 µg/mL, the MIC50 (Vero [15]) was > 400 µg/mL and the MIC50 (HeLa [16]) was > 400 µg/mL. The MIC50 [17] was 4.3 µg/mL (≈ 19.4 µM), the MIC50 (Vero [18]) was > 400 µg/mL and the MIC50 [27] was > 400 µg/mL. For the same molecule, the MIC50 (CCRF-CEM [20]) was > 200 µg/mL, the MIC50 (Human alphaherpesvirus 2) was > 400 µg/mL and the MIC50 (MDCK [21]) was 53 µg/mL (≈ 239 µM). The MIC50 (Vero [22]) was > 400 µg/mL, the MIC50 (Vero [24]) was > 400 µg/mL and the MIC50 (Vero [28]) was > 400 µg/mL. The MIC50 (CCRF-CEM [29]) was > 200 µg/mL, the MIC50 (Vaccinia virus) was > 400 µg/mL and the MIC50 (MDCK [25]) was > 250 µg/mL. The MIC50 (HEF [26]) was > 400 µg/mL.

With `CN(C)CC1CCN(C23CC4CC(CC(C4)C2)C3)C1` (stereo not drawn) the MIC50 (HEF [30]) was > 10 µg/mL, the MIC50 (MDCK [2]) was > 100 µg/mL and the MIC50 (HEL [3]) was > 50 µg/mL. For the same molecule, the MIC50 (HEL [5]) was > 20 µg/mL, the MIC50 (MDCK [6]) was > 36 µg/mL and the MIC50 (HeLa [7]) was > 200 µg/mL. For the same molecule, the MIC50 (HEL [8]) was > 20 µg/mL, the MIC50 (CCRF-CEM [9]) was > 23 µg/mL and the MIC50 (HeLa [11]) was > 200 µg/mL. For the same molecule, the MIC50 (Vero [12]) was > 100 µg/mL, the MIC50 (HeLa [13]) was > 200 µg/mL and the MIC50 (HEL [14]) was > 50 µg/mL. The MIC50 (Vero [15]) was > 100 µg/mL, the MIC50 (HEF [31]) was > 10 µg/mL and the MIC50 (HeLa [16]) was 400 µg/mL (≈ 1520 µM). For the same molecule, the MIC50 [17] was 16.1 µg/mL (≈ 61.3 µM), the MIC50 (Vero [18]) was > 100 µg/mL and the MIC50 (HEF [19]) was > 10 µg/mL. The MIC50 (CCRF-CEM [20]) was 79 µg/mL (≈ 301 µM), the MIC50 (MDCK [21]) was > 100 µg/mL and the MIC50 (Vero [22]) was > 100 µg/mL. The MIC50 (HEF [23]) was > 10 µg/mL, the MIC50 (Vero [24]) was > 400 µg/mL and the MIC50 (Vero [28]) was > 100 µg/mL. The MIC50 (CCRF-CEM [29]) was > 40 µg/mL, the MIC50 (MDCK [25]) was 400 µg/mL (≈ 1520 µM) and the MIC50 (HEF [26]) was 40 µg/mL (≈ 152 µM).
